Measurements from the EternaBench riboswitch data.

Test system: MS2 coat protein
Assay: apparent Kd, MS2 coat protein; higher = weaker binding; RNA-MaP array; FMN 200 µM where present
Procedure, shortened: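 The apparent Kd is the median of filtered binding-curve fits, one per cluster, to green signal normalised to red-channel RNA signal and control-cluster median Fmax. The clusters were on Illumina sequencing chips, and stalled E. coli RNA polymerase had transcribed the designs on them. Titration used SNAP-549-labelled MS2 coat protein from 0.7 or 1.5 nM, doubling to 3 µM, without and then with constant ligand, in 100 mM Tris-HCl pH 7.5, 80 mM KCl, 4 mM MgCl2, BSA, DTT, yeast tRNA and Tween-20.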

[1] = designed as: OFF switch for flavin mononucleotide, no ligand
[2] = ligand present: flavin mononucleotide, designed as: OFF switch for flavin mononucleotide
[3] = designed as: ON switch for flavin mononucleotide, no ligand
[4] = ligand present: flavin mononucleotide, designed as: ON switch for flavin mononucleotide

Sequence	apparent Kd [1]	apparent Kd [2]	apparent Kd [3]	apparent Kd [4]
AGUGUGUGGCAGGAUAUGCUAUUAAUUGGUGAAGCAGAAGGGUCUACAUGAGGAUCACCCAUGUAAGCGGUUGA	39.7 nM	190 nM	–	–
AGUGUGUUAGGAUAUCGCAUAUGCUGGAGGAGGUGGAGUUACGAGAAGGAACAUGAGGAUCACCCAUGUAGGAC	28.2 nM	26.5 nM	–	–
AGUUAAUAUCGAGGAUAUAAGUCUAAGACAUGAGGAUCACCCAUGUGUGUCUUAGAAGGCGAUAUUAACAGCAUGUUACAUGCA	–	–	48.3 nM	8.07 nM
AGUUCUUGUGAAGGAUAUACGGCGGGUCGCGCAGUAGAAGGUCACAUGAGGAUCACCCAUGUCGACAAUGUGCAGUAUCGACAA	135 nM	271 nM	–	–
AGUUGGCGAGGAUAUACAUGAGGAUCACCCAUGUGAGAGAUACUAGUGAGGUCGAUUGGUAGAAGGCGCUGACA	132 nM	106 nM	–	–
AGUUUACAUGAGGAUCACCCAUGUGAGGAUAUGGUUUCGCUGGCCGUAGCCAGUGGAACCAGAAGGCGCGUGAU	87.6 nM	164 nM	–	–
AGUUUCUUGUAAGGAUAUACUAGCGAUAAGCUAGUAGAAGGUACUGUCUAUUGUAUCACUAUUUUACAUGAGGAUCACCCAUGU	–	–	7.13 nM	6.2 nM
AUAAAACAUGAGGAUCACCCAUGUGAGGAUAUGCUAAAAUAAAAUAAAAUAAAAUAAUGCAGAAGGCACAAAUA	59.6 nM	74.6 nM	–	–
AUAAAUAUAGCGAUAUGAUCGAGAGAUCAUGUCGCUAAAGUUAGAAGGACAUGAGGAUCACCCAUGUAGGAUAUGGGAGUAUGA	–	–	170 nM	62.8 nM
AUAAGCUCGUCAGGAUAUGCGACACUGUUUCGGCAGUGUGGUAUGAUCACAUGAGGAUCACCCAUGUAGAAGGGACGAGCUUAU	6.09 nM	11.7 nM	–	–
AUAAUGAGAGGAUAUACAUGAGGAUCACCCAUGUUAUUAACACGGCGAGCUCCAAUACGUAGAAGGCUCAUUUA	123 nM	26.5 nM	–	–
AUAAUGUGAGGAUAUCAGUAAGAAUGCUUCGGCAUUCUUACUGAGAAGGCACAUGAGGAUCACCCAUGUGAUUA	201 nM	964 nM	–	–
AUAAUUUUAUAUUUAUUUUUAUUCAGAAGGCAUAACAUGAGGAUCACCCAUGUAAAUUAAUGUUAUGAGGAUAUGAUUUGGUUA	26.2 nM	123 nM	–	–
AUACAUGAGGAUCACCCAUGUAAUUAAUUAACUAGUAAGAUCUAGGAUAUCAGCUCGAUUAGAGCUGAGAAGGAGAUCACAUGU	–	–	34.7 nM	16.9 nM
AUACAUGAGGAUCACCCAUGUAAUUAAUUAAUUAAUAAGAUCAAGGAUAUCAGCUCGAUUAGAGCUGAGAAGGUGAUCACAUGU	–	–	417 nM	306 nM
AUACAUGAGGAUCACCCAUGUUACAUGGCCUUGAUAGAUCGUAGAAGGAUGUUAUUAUUAAUUUCAUAGGAUAUACUAUUUAGU	95.1 nM	72.9 nM	–	–
AUACCACGAGGAUAUCGUCUAUAUUACAUGAGGAUCACCCAUGUUAUAUUUGUAAUGUUUCGAGAAGGCGUGUUUU	15.3 nM	13.3 nM	–	–
AUACCACGAGGAUAUCGUCUAUUCCACAUGAGGAUCACCCAUGUUAUCCAUGUUUCGUUUCGAGAAGGCGUGGGUU	59.9 nM	42.9 nM	–	–
AUACCUUAUGAGAAGGCGAUCAUGAAACAUGAUCGAGGAUAUCAUGUAAACAUGAGGAUCACCCAUGUAUGGGUAUUAUGGUAU	–	–	57.4 nM	10.9 nM
AUACUCAUGUAAGGAUAUGCAGCCGUUUCGGCUGCAGAAGGUACUAUAAUACAUGAGGAUCACCCAUGUCUAUAAAAUAAAGAC	–	–	60.6 nM	41.5 nM
AUACUCGUUGUGAGGAUAUCGUUUUCUUUACGGAUCGAGAAGGCACAUGAGGAUCACCCAUGUUUGACGUGAAU	33.7 nM	162 nM	–	–
AUAGGAUGAGGUGACGUACAUGAGGAUCACCCAUGUUUGACACAGGAUAUCCCGCGACUUGGUUUGGAGAAGGGUGGCAGACAA	164 nM	119 nM	–	–
AUAGGGACCUCGCAAUGUUUACAUGAGGAUCACCCAUGUAAGAGAAGGGUCCAGUCAUCUCCUGGAUAGGAUAUCUUACCGUUA	5.21 nM	6.44 nM	–	–
AUAGGUUAAGGAGGAUAUAGAGGGAGACGUACACAUGAGGAUCACCCAUGUAUUUAAUUAGUUUACUAGAAGGCUUAUGAUUGU	–	–	65.5 nM	101 nM
AUAUAGUCAGGAUAUCGAAGUGAGUGUUGGUGGGUAAGGUACGAGAAGGGACAUGAGGAUCACCCAUGUAGGAA	59.7 nM	44.1 nM	–	–
AUAUAUAGUGUGAGGAUAUGCUGGUCCUUGGAUCAGCAGAAGGCACAUGAGGAUCACCCAUGUAGUUUAUUUUG	17.5 nM	77 nM	–	–
AUAUCCGAAGCAGGAUAUCGACGAGGUGUCGAGGUAGAGCGUAUUCACAUGAGGAUCACCCAUGUCGAGAAGGGCUACAGGAUA	56.5 nM	15.9 nM	–	–
AUAUCUCCCGAGAAGGACGUACCACAUGUUGAUCACCGAUAUAAGGAACGUAGGAUAUUGGACAUGAGGAUCACCCAUGUGGAU	–	–	391 nM	23.6 nM

Sequence	apparent Kd [1]	apparent Kd [2]	apparent Kd [3]	apparent Kd [4]
AUAUCUCUGUAAGGAUAUAGAUGGUGUAAGCCUCCGACAUGAGGAUCACCCAUGUUAUAUGUUGUCUAGAAGGUACAGUGUCGG	–	–	1110 nM	898 nM
AUAUGACAUGAGGAUCACCCAUGUGAGGAUAUAUGCGCAGGUCCAGGGACGGCUGUGCAUAGAAGGUGCUUGGG	307 nM	268 nM	–	–
AUAUUCUAGAUAGGAUAUACUGAGGUUGAAUGGGUAGAAGGAUCGUUAGAGUGGACUACAUGAGGAUCACCCAUGUUGUUUAUU	–	–	48.3 nM	42.7 nM
AUCAAUCAUGUAGGAUAUGCGUGGCGAAGCUAUGCAGAAGGACAUGAGGAUCACCCAUGUCUUUCUGUCUGCGGACGGACAGGA	19.2 nM	55.7 nM	–	–
AUCAGCACGUGAGGAUAUGCGUCACUGCGUCAGCAGUGUGGUAAGAUCACAUGAGGAUCACCCAUGUAGAAGGCACGAGCUGAU	34 nM	460 nM	–	–
AUCAGCUCGACAGGAUAUACAUCACUGCUUCGGCAGUGUAUCUUAAUAACAUGAGGAUCACCCAUGUAGAAGGGUCGAGCUGAU	17.8 nM	31.6 nM	–	–
AUCAGCUCGUCAGGAUAUACAACACUGCUUCGGCAGUAUGAUAAGAUAACAUGAGGAUCACCCAUGUAGAAGGGACGAGCUGAU	6.99 nM	9.17 nM	–	–
AUCAGCUCGUCAGGAUAUACAUCACUGCUUCGGCAGUGUGGUAAGGUCACAUGAGGAUCACCCAUGUAGAAGGGACGAGCUGAU	8.48 nM	106 nM	–	–
AUCAGCUCGUCAGGAUAUACAUUACUGCUUCGGCAGUGUAUUAAGAUCACAUGAGGAUCACCCAUGUAGAAGGGACGAGCUGAU	23.2 nM	124 nM	–	–
AUCAGCUCGUCAGGAUAUACGUCACUGCGUCAGCAGUGUAGUAAGAUCACAUGAGGAUCACCCAUGUAGAAGGGACGAGCUGAU	5.55 nM	12 nM	–	–
AUCAGCUCGUCAGGAUAUACGUCACUGCGUCAGCAGUGUGGUAAGAUCACAUGAGGAUCACCCAUGUAGAAGGGACGAGCGGAU	14.3 nM	279 nM	–	–
AUCAGCUCGUCAGGAUAUACGUCACUGCGUCAGCUGUGUGGUAAGAUCACAUGAGGAUCACCCAUGUAGAAGGGACGAGCUGAU	15.3 nM	295 nM	–	–
AUCAGCUCGUCAGGAUAUACGUCACUGCGUCAUCAGUGUGGUAAGAUCACAUGAGGAUCACCCAUGUAGAAGGGACGAGCUGAU	15.5 nM	234 nM	–	–
AUCAGCUCGUCAGGAUAUACGUCACUGGGUCAGCAGUGUGGUAAGAUCACAUGAGGAUCACCCAUGUAGAAGGGACGAGCUGAU	66.3 nM	483 nM	–	–
AUCAUGUAAGGAUAUCUGACAUGUGACUUCGGUCACUGUUCAGAGAAGGUACAUGAGGAUCACCCAUGUAGAAC	76.7 nM	78.6 nM	–	–
AUCAUGUCAGGAUAUAUGACAUGGCUCUUCGGAGCAAGCUCAUAGAAGGGACAUGAGGAUCACCCAUGUAGAGC	22.7 nM	30.5 nM	–	–
AUCCGGGCUAACAUGAGGAUCACCCAUGUGUUAUACUUAAUAUAGGAUAUGUUUAUACUUUUUGGGCAGAAGGAUGGCCCGGAU	–	–	83.1 nM	68.8 nM
AUCCUGCGAGGAUAUACAUAGUUUUUUUCGUUUUGACUCGAACAUGAGGAUCACCCAUGUAGAAGGUGCUUCAC	59.5 nM	56 nM	–	–
AUCCUGCGAGGAUAUACUUACUUUUUUUCAUUUGGUUGCGAACAUGAGGAUCACCCAUGUAGAAGGUGCAUAAC	22.9 nM	24.7 nM	–	–
AUCGACAACAUCAUGGUGGAUCCUGAGGAUAUGAAUAGCUACAUGAGGAUCACCCAUGUCCCGCGUCAGAAGGCAGGUUUGAUC	–	–	400 nM	41.3 nM
AUCGGAAUGUAGAAGGGUGACAUGAGGAUCACCCAUGUUCAAAUGCGUUUUUCGGUAAUUGAUCCACAGGAUAUACUGUCCGUG	–	–	631 nM	485 nM
AUCGGCUCGUCAGGAUAUACGUCACUGCGUCAGCAGUGUGGUAAGAUCACAUGAGGAUCACCCAUGUAGAAGGGACGAGCUGAU	13.6 nM	268 nM	–	–
AUCGGGAGAGGAUAUACAUGAGGAUCACCCAUGUUGGGAACAUCGGUUUGUUAGUUUCGUAGAAGGCUCGGGCG	45.5 nM	59.6 nM	–	–
AUCUAAGAAUUAAUUGUGACUGACAGAAGGCAAUAGUAUGUGACCGACAUGAGGAUCACCCAUGUUGAGGAUAUGUCUUGCUAC	7.02 nM	22.4 nM	–	–
AUCUCAGGACGAGGAUAUCAAUACAUGAGGAUCACCCAUGUAUGACUACUGUGAUCCUUUAAGGCUGAGAAGGCGUCCCAAAUG	20.2 nM	60.8 nM	–	–
AUCUCAGGACGAGGAUAUCAAUACAUGAGGAUCACCCAUGUAUGAUUACUGUGAUCCUUCAAGGCUGAGAAGGCGUCCCAAAUG	12.2 nM	27 nM	–	–
AUCUUGUAAGGAUAUCUGACAAGUGACGAAAGUCACAGUUCAGAGAAGGUACAUGAGGAUCACCCAUGUAGAAC	17.6 nM	20.3 nM	–	–
